Experiments:
[1] = Inhibition of cJNK phosphorylation by Lantha screen assay
[2] = Inhibition of cJNK phosphorylation by pepJIP1 displacement DELFIA assay
[3] = target: Mitogen-activated protein kinase 14 (Homo sapiens, UniProt Q16539); assay: Inhibition of p38alpha
[4] = Inhibition of lethal factor
Furin = Furin (Homo sapiens, UniProt P09958); assay: Inhibition of furin
[5] = target: RAC-alpha serine/threonine-protein kinase (Homo sapiens) (UniProt P31749); assay: Inhibition of AKT at 100 uM
[6] = Inhibition of cJNK phosphorylation in TNF-alpha-stimulated HL60 cells by Lantha screen assay; assay type: cell-based; settings: HL-60
[7] = Metabolic stability in rat plasma assessed as drug level remaining after 1 hr; assay type: ADME, cell-free; settings: read-out: Stability
Summary of the method: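 Fresh rat plasma with 1 μM compound (2.5% final DMSO) at 37 °C, stopped at 0, 30 and 60 min with methanol plus internal standard, analysed by LC–MS. Percent parent remaining was taken against 0 min from peak-area ratios to internal standard. Run in duplicate with a plasma-labile positive control.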

Liver microsomes = assay: Metabolic stability in rat liver microsomes assessed as half life; assay type: ADME, Microsome
Summary of the method: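 Rat liver microsomes (1 mg/mL protein) with 4 μM compound and 2 mM NADPH in 50 mM phosphate pH 7.2, after 5 min preincubation, incubated 1 h at 37.5 °C. Aliquots taken every 15 min were quenched with methanol plus internal standard and analysed by LC–MS. Run in duplicate with 2 control compounds of known half-life.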

RAC-alpha serine/threonine-protein kinase (Homo sapiens), sequence (P31749 whole entry): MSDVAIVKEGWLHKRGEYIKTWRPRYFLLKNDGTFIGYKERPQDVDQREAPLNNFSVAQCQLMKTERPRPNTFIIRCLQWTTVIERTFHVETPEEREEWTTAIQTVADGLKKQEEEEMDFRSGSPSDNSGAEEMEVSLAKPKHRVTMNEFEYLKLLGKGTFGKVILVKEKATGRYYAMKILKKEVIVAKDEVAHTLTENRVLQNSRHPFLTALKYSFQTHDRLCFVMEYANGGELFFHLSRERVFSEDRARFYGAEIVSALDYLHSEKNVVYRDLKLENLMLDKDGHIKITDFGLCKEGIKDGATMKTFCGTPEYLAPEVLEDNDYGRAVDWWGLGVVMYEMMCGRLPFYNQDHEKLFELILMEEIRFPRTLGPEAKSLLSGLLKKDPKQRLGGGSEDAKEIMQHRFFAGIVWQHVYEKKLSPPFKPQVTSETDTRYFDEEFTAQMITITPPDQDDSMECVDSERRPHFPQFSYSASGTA
Furin, sequence (P09958 whole entry): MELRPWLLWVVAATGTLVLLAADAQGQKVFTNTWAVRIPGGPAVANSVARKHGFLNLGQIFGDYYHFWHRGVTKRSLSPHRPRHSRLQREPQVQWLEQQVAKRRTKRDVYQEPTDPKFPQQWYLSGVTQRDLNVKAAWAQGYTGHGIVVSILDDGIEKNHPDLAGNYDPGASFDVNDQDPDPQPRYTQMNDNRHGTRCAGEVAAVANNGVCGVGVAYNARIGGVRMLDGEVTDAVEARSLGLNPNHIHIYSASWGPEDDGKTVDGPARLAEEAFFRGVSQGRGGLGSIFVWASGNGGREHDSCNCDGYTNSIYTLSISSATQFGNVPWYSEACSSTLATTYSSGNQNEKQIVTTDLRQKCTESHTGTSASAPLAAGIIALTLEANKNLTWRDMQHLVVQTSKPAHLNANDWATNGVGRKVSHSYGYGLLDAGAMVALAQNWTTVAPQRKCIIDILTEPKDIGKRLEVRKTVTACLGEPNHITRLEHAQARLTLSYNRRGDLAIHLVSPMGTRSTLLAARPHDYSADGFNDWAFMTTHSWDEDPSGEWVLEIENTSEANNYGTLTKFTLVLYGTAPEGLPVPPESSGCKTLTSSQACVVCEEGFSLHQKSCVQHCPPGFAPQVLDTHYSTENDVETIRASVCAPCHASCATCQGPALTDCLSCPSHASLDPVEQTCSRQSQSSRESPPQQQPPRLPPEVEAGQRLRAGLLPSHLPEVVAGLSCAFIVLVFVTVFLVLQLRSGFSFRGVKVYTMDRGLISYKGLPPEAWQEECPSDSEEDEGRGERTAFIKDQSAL
Mitogen-activated protein kinase 14, sequence (Q16539 whole entry): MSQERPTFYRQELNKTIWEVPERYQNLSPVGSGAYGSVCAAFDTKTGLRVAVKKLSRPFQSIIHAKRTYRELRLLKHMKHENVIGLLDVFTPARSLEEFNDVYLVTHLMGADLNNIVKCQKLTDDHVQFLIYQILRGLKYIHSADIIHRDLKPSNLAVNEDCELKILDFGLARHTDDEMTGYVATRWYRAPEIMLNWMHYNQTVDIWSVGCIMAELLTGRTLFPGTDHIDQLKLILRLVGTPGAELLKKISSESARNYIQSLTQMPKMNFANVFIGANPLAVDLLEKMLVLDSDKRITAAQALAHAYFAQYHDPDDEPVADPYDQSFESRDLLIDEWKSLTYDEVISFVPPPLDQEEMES

Row | Structure (SMILES) | IC50 [1] | IC50 [2] | further results
1 | O=[N+]([O-])c1ccc(Sc2nc3ccccc3o2)c([N+](=O)[O-])c1 | > 100 µM | – | –
2 | COc1ccc2sc(Sc3ncc([N+](=O)[O-])s3)nc2c1 | 1.8 µM | 0.1 µM | IC50 [3]: > 100 µM; IC50 [4]: > 100 µM; IC50 (Furin): > 50 µM; inhibition [5]: 5%
3 | Cn1c(Sc2nc3ccc(Cl)cc3s2)nnc1-c1ccc2ncccc2c1 | > 50 µM | – | –
4 | COc1ccccc1-c1nnc(Sc2nc3ccc(Cl)cc3s2)n1-c1ccccc1 | > 50 µM | – | –
5 | O=[N+]([O-])c1cnc(Sc2nc3ccccc3[nH]2)s1 | 8.1 µM | 0.67 µM | –
6 | CCOc1ccc2nc(Sc3ncc([N+](=O)[O-])s3)sc2c1 | > 50 µM | – | –
7 | COc1ccc2[nH]c(Sc3ncc([N+](=O)[O-])s3)nc2c1 | 4.7 µM | 0.13 µM | –
8 | O=[N+]([O-])c1cnc(Sc2nc3ccccc3s2)s1 | 1.8 µM | 0.16 µM | IC50 [3]: > 100 µM; IC50 [4]: > 100 µM; IC50 [6]: 15 µM; remaining at 1 h [7]: 80%; IC50 (Furin): > 50 µM; inhibition [5]: 2%; t1/2 (Liver microsomes): 1.17 h
9 | O=[N+]([O-])c1cnc(Sc2nc3cc(C(F)(F)F)ccc3[nH]2)s1 | 20.2 µM | 0.14 µM | –
10 | O=C(O)c1ccc(CSc2nc3ccccc3[nH]2)cc1 | > 100 µM | – | –
11 | O=[N+]([O-])c1cnc(Sc2nc3ccccc3o2)s1 | 2.7 µM | 0.24 µM | –
12 | Nc1ncnc2[nH]c(SCc3ccc(C(=O)O)cc3)nc12 | 70 µM | – | –
13 | O=[N+]([O-])c1cnc(Sc2nc3cc(Cl)ccc3o2)s1 | 27 µM | 0.11 µM | –
14 | Cn1c(Sc2ncc([N+](=O)[O-])s2)nc2ccccc21 | > 50 µM | 1.5 µM | –
15 | Cc1ccc2nc(Sc3ncc([N+](=O)[O-])s3)oc2c1 | > 50 µM | 0.29 µM | –
16 | O=[N+]([O-])c1cnc(Sc2nc3ncccc3s2)s1 | 4.2 µM | 0.4 µM | –
17 | Nc1nc(Sc2ncc([N+](=O)[O-])s2)c2nc[nH]c2n1 | 55 µM | 1 µM | –
18 | O=[N+]([O-])c1cnc(Sc2nc3ccc(Cl)cc3s2)s1 | > 50 µM | 0.796 µM | –
19 | O=[N+]([O-])c1cnc(Sc2nc3cc(Cl)c(Cl)cc3[nH]2)s1 | 23 µM | 1.5 µM | –
20 | O=[N+]([O-])c1ccc2nc(Sc3ncc([N+](=O)[O-])s3)[nH]c2c1 | 6.4 µM | 3.2 µM | –
21 | CO/N=C(\C(=O)Sc1nc2ccccc2s1)c1csc(N)n1 | > 50 µM | 1.7 µM | –
22 | Nc1ncnc2nc(Sc3ncc([N+](=O)[O-])s3)[nH]c12 | 27 µM | > 1 µM | –
23 | Cc1nnc(Sc2nc3ccc(Cl)cc3s2)n1-c1ccc2c(c1)OCCO2 | > 50 µM | – | –
24 | Cc1ccc2[nH]c(Sc3ncc([N+](=O)[O-])s3)nc2c1 | 3.8 µM | 0.02 µM | –
25 | Cn1c(Sc2nc3ccc(Cl)cc3s2)nnc1-c1cccs1 | > 50 µM | – | –
26 | Cn1c(Sc2nc3ccc(Cl)cc3s2)nnc1-c1ccc(Cl)cc1Cl | > 50 µM | – | –
27 | O=[N+]([O-])c1cnc(Sc2nc3cc(S(=O)(=O)O)ccc3[nH]2)s1 | > 50 µM | – | –
28 | O=[N+]([O-])c1cnc(Sc2nc3cc(Cl)ccc3s2)s1 | > 50 µM | > 1 µM | –

Reference: ChEMBL document CHEMBL1153381, “Discovery of 2-(5-nitrothiazol-2-ylthio)benzo[d]thiazoles as novel c-Jun N-terminal kinase inhibitors” (Bioorg Med Chem, 2009)
